Measurements taken from ChEMBL document CHEMBL1137958, “2('),3(')-didehydro-2('),3(')-dideoxynucleosides are degraded to furfuryl alcohol under acidic conditions” (Bioorg Med Chem Lett, 2004).
pEC50, pIC50: −log10 of the molar value.

What was measured:
[1] = test system: Vero; assay: Cytotoxicity was determined in Vero cells, relative to RVT; type: functional, cell-based; conditions: Chlorocebus sabaeus
[2] = Cytotoxicity was determined in PBM cells, relative to RVT; type: functional, cell-based; conditions: Homo sapiens, PBMC
[3] = test system: CCRF-CEM; assay: Cytotoxicity was determined in CEM cells, relative to RVT; type: functional, cell-based; conditions: Homo sapiens
[4] = The anti-HIV-1 activity was assayed in activated human peripheral blood mononuclear (PBM) cells, relative to RVT; type: functional
[5] = Estimated half-life at 20 degree C in 0.05 M pH 2 NaH2PO4 buffer; type: ADME; conditions: phosphate buffer
Method in brief: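 About 1 mg of nucleoside was dissolved in 0.05 M NaH2PO4 (pH 2.0) and stirred at ambient temperature for 24 h. Samples taken at 1 and 24 h were analysed by reverse-phase C18 HPLC, eluting with a gradient of 0.05 M triethylammonium bicarbonate to 70% acetonitrile. Half-life was estimated from the HPLC data, and TLC was run at 24 h.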

Structure (SMILES) | pIC50 [1] | pIC50 [2] | pIC50 [3] | pEC50 [4] | EC90 [4] [µM] | half-life [5] [min]
Cc1c[nH]c(=O)[nH]c1=O [THYMINE] | < 4.00 | < 4.00 | < 4.00 |  |  | 
OCc1ccco1 [FURFURYL ALCOHOL] | < 4.00 | < 4.00 | < 4.00 | < 4.00 | > 100 | 
Nc1nc(=O)n([C@@H]2C=C[C@H](CO)O2)cc1F [ELVUCITABINE] | < 4.00 | < 4.00 | < 4.00 | 7.17 | 1.9 | 45
Nc1nc(NC2CC2)c2ncn(C3C=CC(CO)O3)c2n1 (centres undefined) |  |  |  |  |  | 41
Nc1nc(=O)[nH]cc1F [FLUCYTOSINE] | < 4.00 | ≤ 4.00 | < 4.00 |  |  | 
Cc1cn([C@H]2C=C[C@@H](CO)O2)c(=O)[nH]c1=O [STAVUDINE] |  |  |  |  |  | 50000
Cc1cn([C@H]2C[C@H](N=[N+]=[N-])[C@@H](CO)O2)c(=O)[nH]c1=O [ZIDOVUDINE] |  | < 4.00 |  | 8.70 | 0.02 | 
C[C@@H]1C[C@@H]([C@H](O)CC2CC(=O)NC(=O)C2)C(=O)[C@@H](C)C1 [CYCLOHEXIMIDE] | 6.28 | 6.34 | 7.10 |  |  | 
Nc1nc2[nH]cnc2c(=O)[nH]1 [GUANINE] | 4.26 | < 4.00 | 4.19 |  |  | 
Nc1nc(O)c2ncn(C3C=CC(CO)O3)c2n1 (centres undefined) |  |  |  |  |  | < 2
